High-throughput results as filed in PubChem.
This is a sample that favours compounds with a hit; in the whole collection about 4.2% have one here.
PfM18AAP inh – blocks P. falciparum M18 aspartyl aminopeptidase; recombinant PfM18AAP, H-Glu-NHMec fluorogenic cleavage; AID 1822; inhibition, % at 7.35 µM; 1.2% of 290,000 active;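 active = inhibition above the campaign mean inhibition over all tested compounds plus 3 SD, cut at about 28% in these data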;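 also: 0% = plate median of test compound wells and 100% = 2 mM ZnCl2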
HDAC3 inh – inhibitors of human histone deacetylase 3; O15379; recombinant HDAC3, fluorogenic peptide/trypsin coupled, fluorescence; inhibition, % at 8.3 µM; 0.15% of 320,000 active; AID 2718; in the data active = inhibition above about 26%, passing the limit was not always enough
Target sequence (O15379 whole entry, looked up): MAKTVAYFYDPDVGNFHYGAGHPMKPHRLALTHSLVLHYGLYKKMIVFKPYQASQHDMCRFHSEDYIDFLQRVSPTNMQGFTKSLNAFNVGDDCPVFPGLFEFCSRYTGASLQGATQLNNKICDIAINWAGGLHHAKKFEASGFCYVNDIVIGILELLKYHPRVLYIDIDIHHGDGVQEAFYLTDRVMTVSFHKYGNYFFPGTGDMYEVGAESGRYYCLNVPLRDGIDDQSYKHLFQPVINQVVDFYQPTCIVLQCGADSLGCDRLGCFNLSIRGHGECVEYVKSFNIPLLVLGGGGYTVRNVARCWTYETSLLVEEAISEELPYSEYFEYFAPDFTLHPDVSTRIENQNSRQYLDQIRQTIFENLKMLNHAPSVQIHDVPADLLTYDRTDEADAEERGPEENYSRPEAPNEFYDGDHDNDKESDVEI
GAA850 FXN act – frataxin GAA850 promoter activation. HEK293 lucGAA850 FXN promoter luciferase reporter, 24 h; percent of 10 µM SAHA response. activation, % at 6 µM. 0.56% of 360,000 active. AID 540364;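 active = activation above the average of all compounds screened plus 3 SD, cutoff fixed separately per campaign, cut at about 7.5% in these data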;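 also: 0% = DMSO wells and 100% = 10 µM SAHA wells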
SENP1 FRET inh – SENP1 (human) catalytic domain inhibition; recombinant SENP1 catalytic domain, CyPet-SUMO1-YPet FRET cleavage; inhibition, % at 10 µM; 0.21% of 360,000 active; AID 624204;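 active = inhibition at least 30% at 10 µM, raw YFP signal under a set limit, fluorescence ratio 0.5 to 1.5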;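 also: 0% = enzyme with DMSO and 100% = no enzyme wells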
Target sequence (Q9P0U3 419-644 limits assumed): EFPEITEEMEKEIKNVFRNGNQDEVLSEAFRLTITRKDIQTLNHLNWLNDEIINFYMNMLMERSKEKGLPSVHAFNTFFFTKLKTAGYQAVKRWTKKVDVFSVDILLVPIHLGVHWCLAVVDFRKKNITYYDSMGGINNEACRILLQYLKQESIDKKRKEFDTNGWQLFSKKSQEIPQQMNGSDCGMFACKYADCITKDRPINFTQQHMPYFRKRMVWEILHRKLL
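system = hSENP1 catalytic domain, recombinant | reagent = SFCypet-SUMO1-SFYpet substrate at 25 nM | doses = one dose per compound, 10 µM, 0.5% DMSO | incubation = enzyme reaction for 50 min at room temperature, dark | measured by = FRET, CFP and YFP emission | controls = no-enzyme low, enzyme-DMSO high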
AHR activator – human AHR activation | P35869 | AHR-responsive luciferase reporter cells, luminescence | 2.5% of 320,000 active | AID 2796 | activation, % at 5 µM; in the data active = activation above about 47%;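 also: 0% = vehicle wells and 100% = reference agonist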
CTSL1 counter – blocks F. hepatica cathepsin L1 in PFM18AAP counter-screen | inhibition, % at 5.96 µM | 0.49% of 300,000 active | recombinant F. hepatica cathepsin L1, Z-Leu-Arg-MCA fluorescence;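 active = inhibition above the mean of all tested compounds plus 3 SD, set per screening campaign, cut at about 17% in these data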;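 also: 0% = plate median of test compound wells and 100% = 1 µM Z-Phe-Ala-diazomethylketone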
AHR act cf – human AHR activation, confirmation | 87% of 2,300 active | AID 2845 | shares compounds with AHR activator | activation, % at 9 µM | human cells, AHR-responsive luciferase reporter, luminescence; in the data active = activation above about 49%;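 also: HepG2 hepatoma cells carrying a DRE-driven firefly luciferase reporter; 0% = vehicle wells and 100% = reference agonist wells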
PXR counter – activates human PXR in AHR activator counter-screen; shares compounds with AHR activator; activation, % at 11.6 µM; AID 434939; 88% of 2,300 active; cell-based PXR reporter, luciferase luminescence; in the data active = activation above about 11%;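 also: human hepatoma DPX-2 cells expressing full-length human PXR; 0% = DMSO and 100% = reference agonist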
* = called active by the depositor; nt = not tested or not shown.

SMILES | PfM18AAP inh | HDAC3 inh | GAA850 FXN act | SENP1 FRET inh | AHR activator | CTSL1 counter | AHR act cf | PXR counter
O=C(O)c1cccc([N+](=O)[O-])c1C(=O)Nc1cccc2ccccc12 | 1 | 1 | 0 | -1 | 84* | 2 | 32 | 1
Cc1nn(CC(=O)c2ccc3c(c2)OCCO3)c(=O)c(C#N)c1C | nt | -5 | -2 | -5 | 88* | nt | 91* | 18*
Oc1ccccc1C=Nc1ccccc1-c1nc2ccccc2[nH]1 | 5 | -13 | 2 | -5 | 37 | 0 | nt | nt
COc1ccc(/C=C(\C#N)c2nc3ccccc3[nH]2)cc1O | 9 | nt | 5 | -72 | nt | nt | nt | nt
COC(=O)c1ccccc1OCc1cc(=O)oc2ccc(C)cc12 | nt | nt | nt | 0 | nt | nt | nt | nt
COCCNC(=S)N/N=C/c1ccc(-c2ccc([N+](=O)[O-])cc2)o1 | 26 | 4 | -1 | -35 | 128* | 4 | 89* | 11*
CCN(CC)CCNC(Cc1ccccc1)c1cccc(OC)c1 (centres undefined) | nt | nt | 1 | -1 | nt | nt | nt | nt
COc1cccc(NC(=O)/C=C/c2ccc([N+](=O)[O-])cc2)c1 | 4 | 2 | 5 | -6 | 88* | 2 | 91* | 25*
Cc1ccc2ccc(C(Nc3ccccn3)c3ccccc3)c(O)c2n1 (centres undefined) | 18 | nt | -2 | 1 | 5 | -4 | nt | nt
Cc1ccc2c(=O)n3c(nc2c1)C(CC(C)C)NC(=O)c1cccnc1-3 (centres undefined) | nt | nt | 0 | -2 | nt | nt | nt | nt
CCn1c2ccccc2c2cc(Nc3cc(C)nc4ncnn34)ccc21 | -1 | -1 | -2 | 5 | 132* | -2 | 89* | 90*
O=C(Nc1cccc(-c2csc(Nc3ccc(Cl)cc3)n2)c1)c1cccc(C(F)(F)F)c1 | nt | 4 | 1 | 0 | 106* | 1 | 37 | 25*
CCn1nc(C(=O)Nc2ccccc2C)c(Cl)c1Cl | -13 | -2 | -1 | 2 | 90* | 1 | 26 | 17*
CN1CCc2c(sc3c2C(=O)NC(c2cccs2)N3)C1 (centres undefined) | -4 | -30 | 5 | -30 | 85* | 2 | 92* | 37*
O=C(N/N=C/c1ccc2c(c1)OCO2)c1ccc2c(c1)OCO2 | 1 | -4 | 2 | 2 | 115* | 4 | 93* | 25*
CCOc1ccccc1N(CC(=O)Nc1ccccc1Br)S(=O)(=O)c1ccccc1 | nt | nt | -1 | -1 | nt | nt | nt | nt
Cc1c(/C=N/NC(N)=O)c2ccccn2c1C(=O)c1ccc(F)cc1 | 7 | 8 | 6 | 9 | 90* | 1 | 26 | 77*
CN(c1ccccc1)c1nc(-n2ccnc2)nc(-n2ccnc2)n1 | -5 | 1 | 4 | -1 | 92* | -3 | 106* | 29*
COc1ccccc1-n1c(SCC(=O)NCC2CCCO2)nc2c([nH]c3ccccc32)c1=O (centres undefined) | -3 | -4 | -4 | 1 | 90* | -4 | 127* | 164*
COc1ccccc1-n1c(SCC(=O)Nc2ccc(NC(C)=O)cc2)nc2c([nH]c3ccccc32)c1=O | 4 | -5 | -1 | 2 | 81* | 15 | 100* | 119*
Cc1cc(C)c(C#N)c(SCC(=O)c2ccccc2)n1 | 0 | -5 | 1 | -17 | 148* | 6 | 153* | 29*
NS(=O)(=O)c1ccc(NC(=O)C(Sc2ccccc2)c2ccccc2)cc1 (centres undefined) | 2 | 2 | 7 | 1 | 3 | 10 | nt | nt
c1ccc2c(C3=NNC(=NC4CC4)SC3)c[nH]c2c1 | 32* | -1 | 2 | -6 | 97* | 3 | 8 | 11*
O=c1c(/C=N/Nc2ccccc2)c(Sc2nnnn2-c2ccccc2)nc2ccccn12 | 6 | nt | 5 | -22 | nt | nt | nt | nt
COc1cc(Cl)ccc1OCc1cc(C(=O)NCc2cc(C(C)C)no2)no1 | -7 | 8 | 5 | -4 | 115* | 0 | 105* | 45*
SMILES | PfM18AAP inh | HDAC3 inh | GAA850 FXN act | SENP1 FRET inh | AHR activator | CTSL1 counter | AHR act cf | PXR counter
CN1CCc2c(sc3c2C(=O)NC(/C=C\c2ccccc2)N3)C1 (centres undefined) | 8 | 3 | 2 | -41 | 10 | -4 | nt | nt
CC/C(=N\NC(=S)Nc1cccc(C)c1)c1ccccc1 | 19 | -2 | 5 | 2 | 87* | 1 | 55* | 24*
CCN(CC)S(=O)(=O)c1cccc(C(=O)Nc2ccc3c(c2)OCO3)c1 | -5 | 11 | 0 | 1 | 165* | -7 | 103* | 134*
O=[N+]([O-])c1cccc(NC(=S)Nc2nc(-c3ccccc3Cl)cs2)c1 | 6 | nt | -2 | -1 | 87* | 1 | 56* | 23*
Cc1cccc(NC2=C(NCCO)C(=O)c3ccccc3C2=O)c1 | 6 | -3 | 2 | -18 | 113* | 5 | 77* | 65*
COCCNC(=O)C1CCCN(Cc2cccc(C(F)(F)F)c2)CC1 (centres undefined) | nt | nt | -1 | 3 | nt | nt | nt | nt
CN(C(=O)CS(=O)(=O)c1cn(CC(=O)N2CCCC2)c2ccccc12)c1ccccc1 | 6 | 3 | 3 | -1 | 1 | -8 | nt | nt
CC(C)(C)S(=O)N1Cc2cc(C(=O)NCc3ccc(Oc4ccccc4)cc3)nc(-c3cccc(-c4cc5ccccc5o4)c3)c2[C@@H]1CCO (some centres undefined) | nt | nt | nt | -20 | nt | nt | nt | nt
CC1(C)OC2C(CO)OC(n3cnc4c(=S)nc(N)[nH]c43)C2O1 (centres undefined) | nt | nt | nt | 1 | nt | nt | nt | nt
CCOC(=O)c1c(NC(=O)c2ccncc2)sc(C)c1C | 1 | 6 | 0 | 0 | 4 | 5 | nt | nt
O=C(O)COc1ccccc1/C=N/NC(=O)c1cc(-c2ccc(F)cc2)nc2ccccc12 | 7 | 7 | 2 | 2 | 13 | 4 | nt | nt
Cc1ccccc1-c1nsc(SCC(=O)NCc2ccc3c(c2)OCO3)n1 | 3 | 6 | 1 | 3 | 86* | 0 | 44 | 30*
Cc1cnc(CNC(=O)c2csc([C@H]3C[C@H](O)[C@@H](CO)O3)n2)cn1 | nt | nt | 0 | 0 | nt | nt | nt | nt
CN(CC(=O)Nc1ccccc1Cl)C(=O)C1CSC2(C)CCC(=O)N12 (centres undefined) | nt | 1 | 1 | 0 | 1 | nt | nt | nt
C(=N\Nc1nc2ccccc2s1)/c1ccco1 | 14 | nt | 3 | -9 | 103* | 1 | 105* | 30*
Cc1cccc(/C=N/NC(=O)c2cccc(NC(=O)c3ccccc3)c2)n1 | 3 | 3 | 1 | -32 | 106* | -3 | 102* | 28*
COc1ccc(N2C(=O)C(Cl)=C(N3CCCC3)C2=O)cc1 | 1 | 4 | 1 | 5 | 11 | 2 | nt | nt
CCCNC(=O)C1(C)CCN(C(=O)c2ccc(C)c(F)c2)C1 (centres undefined) | nt | nt | -2 | 2 | nt | nt | nt | nt
Cn1ncc([N+](=O)[O-])c1C(=O)Nc1ccccc1C(=O)O | -7 | 6 | 1 | 0 | 1 | 1 | nt | nt
CCOc1ccc(-c2c(C(=O)N/N=C(\C)c3ccncc3)nnn2-c2nonc2N)cc1 | -3 | -3 | 1 | 3 | 15 | -10 | nt | nt
